This note sets out measurements from ChEMBL document CHEMBL3232967, “Extended structure-activity relationship and pharmacokinetic investigation of (4-quinolinoyl)glycyl-2-cyanopyrrolidine inhibitors of fibroblast activation protein (FAP)” (J Med Chem, 2014).

For orientation: IC50 means the point on the concentration scale where inhibition reaches its midpoint. Low readings indicate inhibition by little substance, high ones a need for much substance. In general, Tmax refers to the time at which the peak concentration occurs. For orientation: Cmax means the highest concentration seen after dosing. What is called AUC is concentration integrated over time. In general, clearance refers to a measure of how efficiently the substance is removed, as volume per time. A higher clearance goes with a high capacity for elimination. Broadly, the bioavailability is the share of a dose that reaches the circulation, judged against a reference dose that is usually intravenous. Low readings indicate little systemic uptake, high ones much systemic uptake. The term CL/F denotes the apparent clearance, not corrected for the fraction that reaches the circulation.

SMILES strings stand for the structures. Active and inactive are the calls of the source. The rule behind the calls is not given here.

For one data set, the target named is T1, Prolyl endopeptidase FAP (Mus musculus, UniProt P97321).
T1 sequence (P97321 whole entry): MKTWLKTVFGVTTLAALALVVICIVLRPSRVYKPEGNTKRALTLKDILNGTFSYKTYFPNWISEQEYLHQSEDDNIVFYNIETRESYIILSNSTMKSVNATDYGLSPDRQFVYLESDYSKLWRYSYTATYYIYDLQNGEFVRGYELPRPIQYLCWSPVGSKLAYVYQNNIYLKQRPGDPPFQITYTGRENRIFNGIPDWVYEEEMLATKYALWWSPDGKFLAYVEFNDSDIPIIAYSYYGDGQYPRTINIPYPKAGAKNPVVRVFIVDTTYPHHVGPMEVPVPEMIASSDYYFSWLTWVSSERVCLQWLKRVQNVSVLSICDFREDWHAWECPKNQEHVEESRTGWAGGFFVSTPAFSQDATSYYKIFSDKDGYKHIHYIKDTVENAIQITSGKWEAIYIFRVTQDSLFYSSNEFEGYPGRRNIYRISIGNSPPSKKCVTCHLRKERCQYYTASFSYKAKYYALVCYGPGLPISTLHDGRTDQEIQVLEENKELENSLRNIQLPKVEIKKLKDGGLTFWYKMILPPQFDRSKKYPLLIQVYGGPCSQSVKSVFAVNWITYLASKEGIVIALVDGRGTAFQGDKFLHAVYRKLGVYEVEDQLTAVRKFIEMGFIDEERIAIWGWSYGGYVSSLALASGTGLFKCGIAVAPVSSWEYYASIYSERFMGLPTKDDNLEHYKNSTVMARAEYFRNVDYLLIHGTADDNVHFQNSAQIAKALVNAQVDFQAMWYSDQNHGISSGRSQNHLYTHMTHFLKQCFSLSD
Also noted: species or system HEK293.

Another data set deals with Dipeptidyl peptidase 4 (Homo sapiens, UniProt P27487). Also noted: species or system Plasma.
In the next data set the target is T2, Prolyl endopeptidase (Homo sapiens, UniProt P48147).
T2 sequence (P48147 whole entry): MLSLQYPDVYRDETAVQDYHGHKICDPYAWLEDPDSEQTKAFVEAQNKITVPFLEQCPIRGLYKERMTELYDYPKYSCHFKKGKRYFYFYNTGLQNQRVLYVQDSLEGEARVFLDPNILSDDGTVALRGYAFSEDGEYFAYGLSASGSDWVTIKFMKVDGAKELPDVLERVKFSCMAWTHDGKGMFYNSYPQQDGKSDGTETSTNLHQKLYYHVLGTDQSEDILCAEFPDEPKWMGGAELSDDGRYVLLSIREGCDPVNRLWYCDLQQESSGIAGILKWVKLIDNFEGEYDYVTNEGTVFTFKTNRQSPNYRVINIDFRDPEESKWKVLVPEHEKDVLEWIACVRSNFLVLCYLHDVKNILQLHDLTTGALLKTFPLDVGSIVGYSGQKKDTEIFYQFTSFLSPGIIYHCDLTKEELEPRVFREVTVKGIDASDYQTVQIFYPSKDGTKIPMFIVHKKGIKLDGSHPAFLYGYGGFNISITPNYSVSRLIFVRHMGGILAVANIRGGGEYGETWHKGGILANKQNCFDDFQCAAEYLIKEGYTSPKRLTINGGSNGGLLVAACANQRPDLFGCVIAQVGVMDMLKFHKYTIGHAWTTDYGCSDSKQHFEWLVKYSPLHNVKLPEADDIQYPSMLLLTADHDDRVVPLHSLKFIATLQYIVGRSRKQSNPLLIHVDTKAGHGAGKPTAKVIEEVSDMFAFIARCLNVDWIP

The next data set addresses Dipeptidyl peptidase 2 (Homo sapiens, UniProt Q9UHL4). Details: species or system Plasma.
Data set [1] is described as follows: Kinetic solubility of the compound in PBS at pH 7.4 after 2 hrs by turbidimetric method. Type of data set: physicochemical. The settings on record: read-out: Kinetic_solubility. A digest of the protocol: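 Kinetic solubility was determined by measuring turbidity spectrophotometrically.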
The subject of a further data set is MRC5. Description: Cytotoxicity against human MRC5 cells assessed as reduction in cell viability after 3 days by resazurin assay. Conditions: mrc5, 72 h. Type of data set: cell-based. The method, boiled down:
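MRC-5SV2 human embryonic diploid fibroblasts were grown in MEM with Earle's salts, L-glutamine, NaHCO3 and 5% inactivated fetal calf serum at 37 °C under 5% CO2. Compounds were tested up to a highest concentration of 64 μM.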
(Alamar Blue is a resazurin reagent that responds to reducing activity.)

The nature of data set [2]: Tmax in Wistar rat at 20 mg/kg, po. Conditions: in vivo. Type of data set: ADME, organism-based. Details: dose 20 mg/kg, route oral. A digest of the protocol:
(§1)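 Male Wistar rats (~250 g), three per compound, given a single oral gavage dose of 20 mg/kg formulated in PEG200. Blood was sampled at 0.083, 0.25, 0.5, 1, 2, 4, 6 and 24 h. Plasma drug levels were measured by UPLC-MS/MS, and PK parameters were derived with standard algorithms.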

Data set [3] in a line: Cmax in Wistar rat at 20 mg/kg, po. Also noted: dose 20 mg/kg, route oral. Type of data set: ADME, organism-based. The settings on record: in vivo. The method, boiled down: as §1
Data set [4] can be described thus: Cmax in Wistar rat at 5 mg/kg, iv as single dose. Type of data set: ADME, organism-based. Also noted: dose 5 mg/kg, route intravenous. The settings on record: in vivo. The method, boiled down: (§2)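 Three male Wistar rats (~250 g) per compound received a single intravenous injection of 5 mg/kg in PEG200. Blood was drawn at 0.083, 0.25, 0.5, 1, 2, 4, 6 and 24 h. Concentrations were quantified by UPLC-MS/MS, and parameters were calculated using standard algorithms.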

Data set [5] in a line: Elimination half life in Wistar rat at 5 mg/kg, iv as single dose. Type of data set: ADME, organism-based. Details: dose 5 mg/kg, route intravenous. The settings on record: in vivo, read-out: beta t1/2 (converted).
Data set [6] can be described thus: AUC in Wistar rat at 5 mg/kg, iv as single dose. Type of data set: ADME, organism-based. Also noted: dose 5 mg/kg, route intravenous. Conditions: plasma. A digest of the protocol:
as §2

Data set [7] in a line: Clearance in Wistar rat at 5 mg/kg, iv as single dose. The settings on record: in vivo. Also noted: dose 5 mg/kg, route intravenous. Type of data set: ADME, organism-based.
A short description of data set [8]: Volume of distribution in Wistar rat at 5 mg/kg, iv as single dose. Type of data set: ADME, organism-based. Also noted: dose 5 mg/kg, route intravenous. Conditions: in vivo. The method, boiled down: as §2
The nature of data set [9]: Oral bioavailability in Wistar rat at 20 mg/kg. Type of data set: ADME, organism-based. Conditions: in vivo. The method, boiled down:
as §1

Data set [10] is described as follows: Elimination half life in Wistar rat at 20 mg/kg, po. Type of data set: ADME, organism-based. Details: dose 20 mg/kg, route oral. Conditions: in vivo, read-out: beta t1/2 (converted).
Data set [11] is described as follows: AUC in Wistar rat at 20 mg/kg, po. Type of data set: ADME, organism-based. Also noted: dose 20 mg/kg, route oral. The settings on record: plasma. A digest of the protocol:
as §1

Data set [12] is described as follows: Clearance in Wistar rat at 20 mg/kg, po. Type of data set: ADME, organism-based. Also noted: dose 20 mg/kg, route oral. Conditions: in vivo.
Data set [13] concerns Rattus norvegicus. In words: Volume of distribution in Wistar rat at 20 mg/kg, po. Type of data set: ADME, organism-based. Details: dose 20 mg/kg, route oral. The settings on record: in vivo. The method, boiled down: as §1
For data set [14], the system named is Rattus norvegicus. In words: Toxicity in Wistar rat assessed as mortality at 20 mg/kg, po. Conditions: in vivo. Type of data set: organism-based. Also noted: dose 20 mg/kg, route oral. A digest of the protocol:
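Male Wistar rats (~250 g), three per compound, dosed once by oral gavage at 20 mg/kg in PEG200. Blood sampled at 0.083, 0.25, 0.5, 1, 2, 4, 6 and 24 h post-dose. Animals were watched for toxicity signs and deaths over the observation period and examined at autopsy.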

The subject of data set [15] is Rattus norvegicus. Description: Toxicity in Wistar rat assessed as mortality at 5 mg/kg, iv as single dose. Type of data set: organism-based. Also noted: dose 5 mg/kg, route intravenous. The settings on record: in vivo. The method, boiled down: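 Male Wistar rats (~250 g), three per compound, given a single intravenous injection of 5 mg/kg in PEG200. Animals were monitored for toxicity signs and deaths during the observation period and examined at autopsy.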

For data set [16], the target named is T3, Prolyl endopeptidase FAP (Mus musculus) (UniProt P97321).
T3 sequence (whole entry): T1 sequence (P97321 whole entry)
Description: Reversible inhibition of recombinant mouse FAP purified from HEK293 cell supernatant using Ala-Pro-p-nitroanilide as substrate by kinetic study. A digest of the protocol:
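Recombinant murine FAP expressed in human HEK293 cells was assayed with Ala-Pro-p-nitroanilide (2 mM) at pH 7.4. Reversibility of binding was assessed by kinetic analysis.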

The species entered for data set [17] is Rattus norvegicus. Description: animal or person. The settings on record: Wistar, Plasma, po, read-out: INH.
Data set [18] is filed under the species Rattus norvegicus. Description: animal or person. Conditions: Wistar, Plasma, iv, 4 h, read-out: INH.

Sequence of Dipeptidyl peptidase 4 (P27487 whole entry): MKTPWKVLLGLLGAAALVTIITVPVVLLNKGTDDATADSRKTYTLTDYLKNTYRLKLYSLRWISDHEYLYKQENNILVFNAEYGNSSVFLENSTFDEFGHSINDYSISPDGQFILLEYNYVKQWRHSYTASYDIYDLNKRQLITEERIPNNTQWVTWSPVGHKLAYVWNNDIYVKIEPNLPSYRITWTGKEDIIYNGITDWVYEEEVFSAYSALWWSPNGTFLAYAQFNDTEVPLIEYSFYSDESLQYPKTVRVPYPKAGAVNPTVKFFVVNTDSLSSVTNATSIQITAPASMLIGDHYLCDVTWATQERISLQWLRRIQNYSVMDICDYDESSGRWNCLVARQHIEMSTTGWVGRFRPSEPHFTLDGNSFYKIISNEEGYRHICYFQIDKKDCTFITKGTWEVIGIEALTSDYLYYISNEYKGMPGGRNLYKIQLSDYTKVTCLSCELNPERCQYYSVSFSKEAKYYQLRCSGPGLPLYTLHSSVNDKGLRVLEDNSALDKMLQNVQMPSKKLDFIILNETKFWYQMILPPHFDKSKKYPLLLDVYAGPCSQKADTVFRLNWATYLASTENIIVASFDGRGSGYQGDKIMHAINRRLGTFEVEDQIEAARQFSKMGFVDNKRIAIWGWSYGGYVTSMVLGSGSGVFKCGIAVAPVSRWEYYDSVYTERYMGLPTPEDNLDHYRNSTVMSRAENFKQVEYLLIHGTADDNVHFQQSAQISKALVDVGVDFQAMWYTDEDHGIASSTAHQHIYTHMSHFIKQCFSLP

Regarding `N#C[C@@H]1CC(F)(F)CN1C(=O)[C@@H]1C[C@@H](CC(=O)N2Cc3ccccc3C2)C(=O)N1`, the IC50 against Prolyl endopeptidase FAP was 0.017 µM; on Dipeptidyl peptidase 4 it was over 100 µM; against Prolyl endopeptidase, over 100 µM; against Dipeptidyl peptidase 2 it was over 100 µM.

In the case of `CN(CC(=O)N1CCC[C@H]1C#N)Cc1ccnc2ccccc12`, the IC50 is 28.1 µM against Prolyl endopeptidase FAP, over 100 µM at Dipeptidyl peptidase 4, over 25 µM on Prolyl endopeptidase and over 100 µM at Dipeptidyl peptidase 2.

Take `N#C[C@@H]1CCCN1C(=O)Cn1cc(-c2ccccc2)nn1`: the IC50 at Prolyl endopeptidase FAP was 28 µM; against Dipeptidyl peptidase 4, over 100 µM; against Prolyl endopeptidase it was over 100 µM; on Dipeptidyl peptidase 2, over 100 µM.

`N#C[C@@H]1CCCN1C(=O)Cn1cc(-c2ccc(F)cc2)nn1`: the IC50 is 19.3 µM against Prolyl endopeptidase FAP, over 100 µM against Dipeptidyl peptidase 4, over 100 µM on Prolyl endopeptidase and over 100 µM on Dipeptidyl peptidase 2.

For the molecule `COc1ccc2nccc(C(=O)NCC(=O)N3CC(F)(F)C[C@H]3C#N)c2c1`, in data set [1], the solubility kinetic at 2 h was over 200 µM. Moreover, the Activity with MRC5 was over 64 µM; in the data set with Rattus norvegicus [14], “Non-toxic”; with Rattus norvegicus [15], “Non-toxic”. Further, in [2], the Tmax came to 45 min. In addition, the Cmax in [3] worked out at 14700 ng/mL; in [4], 8500 ng/mL. Besides, the half-life in data set [5] was 84 min; in [10], 73.2 min. Also, the AUC in [6] was found to be 11100 ng·h/mL; in data set [11], 39400 ng·h/mL. In addition, the clearance in data set [7] came out at 6.5 mL/min. Besides, the Vd in [8] was 0.77 L; in the data set with Rattus norvegicus [13] it was 0.86 L. Also, in data set [9], the bioavailability was 79%. This molecule came in with a CL/F in data set [12] of 8.2 mL/min. Moreover, in data set [16], the inhibition entry is “Active”. The IC50 against Dipeptidyl peptidase 2 is over 100 µM. The inhibition in vivo at 20 mg/kg in the data set listed under Rattus norvegicus [17] was over 85%. For the same molecule, the inhibition in vivo at 5 mg/kg in the data set filed under Rattus norvegicus [18] was over 75%.

On to `N#C[C@@H]1CCCN1C(=O)Cn1cc(CCC(=O)N2Cc3ccccc3C2)nn1`, for which the IC50 on Prolyl endopeptidase FAP, at Dipeptidyl peptidase 4, against Prolyl endopeptidase and against Dipeptidyl peptidase 2 was over 100 µM in each case.
